In test [1] the test system is MT4. The test is described as follows: Cytotoxic concentration required to reduce the viability of mock-infected MT-4 cells by 50%. Type of test: functional. The settings on record: Homo sapiens. An outline of the steps:
(§1)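 Mock-infected MT-4 cells at 2.5×10^5 cells/mL plated with various concentrations of compound, run in parallel with the antiviral assay. Viable cells counted by MTT after 4 days or 5 days at 37 °C. CC50 is the concentration that lowers viability by 50%.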

Test [2] has as its system Human immunodeficiency virus. The test is described as follows: Effective concentration required to achieve 50% protection of MT-4 cells against the cytopathic effect of HIV-1 (HTLV-IIIB). The conditions noted are these: Human immunodeficiency virus 1, MT4. In kind it is functional, organism-based. In short, it runs like this:
(§2)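 MT-4 cells at 2.5×10^5 cells/mL infected with 1000 CCID50 of the named HIV strain, then plated at once over a range of compound concentrations. Incubation at 37 °C for 4 days or 5 days. Viable cells read by MTT. EC50 is the concentration giving 50% protection from virus-induced cytopathic effect.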

Test [3] deals with MT4. The test is described as follows: Selectivity Index measured as the ratio of CC50 to that of EC50 values.
In test [4] the test system is Human immunodeficiency virus. The test is described as follows: Effective concentration required to achieve 50% protection of MT-4 cells against the cytopathic effect of HIV-1 (HTLV-IIIRF strain) and determined on 4th day after virus infection. In kind it is functional, organism-based. The settings on record: Human immunodeficiency virus 1, MT4. An outline of the steps: as §2

The test system of test [5] is Human immunodeficiency virus. The test is described as follows: Effective concentration required to achieve 50% protection of MT-4 cells against the cytopathic effect of HIV-2 (LAV-2ROD strain) and determined on 4th day after virus infection. The conditions noted are these: Human immunodeficiency virus 1, MT4. In kind it is functional, organism-based. An outline of the steps: as §2
Background: Protection from cytopathic effect is a common read-out in antiviral testing.

Test [6] deals with Human immunodeficiency virus. The test is described as follows: Effective concentration required to achieve 50% protection of MT-4 cells against the cytopathic effect of HIV-1 (HTLV-IIIB strain) and determined on 4th day after virus infection. In kind it is functional, organism-based. The conditions noted are these: Human immunodeficiency virus 1, MT4. In short, it runs like this: as §2

Test [7] deals with Human immunodeficiency virus. The test is described as follows: Effective concentration required to achieve 50% protection of MT-4 cells against the cytopathic effect of HIV-2 ((LAV-2EHO strain) and determined on 4th day after virus infection. Type of test: functional, organism-based. The conditions noted are these: Human immunodeficiency virus 1, MT4. In short, it runs like this:
as §2

The test system of test [8] is Human immunodeficiency virus. The test is described as follows: Cytotoxic concentration required to reduce the viability of mock-infected MT-4 cells (HIV-1 HTLV-IIIB strain) by 50% was determined on 4th day after virus infection. The settings on record: Human immunodeficiency virus 1, MT4. Type of test: functional. In short, it runs like this: as §1

Some results are limits rather than exact numbers.

In general, CC50 refers to the concentration giving 50% cytotoxicity. The EC50 is the concentration that produces a half-maximal response. Higher therefore signals a less potent agent. The compound `C=Cc1c(C)c(=O)[nH]c(=O)n1COCCO` registered a CC50 in the test on MT4 [1] of more than 250 µM. For the same compound, the EC50 in test [2] was more than 250 µM.
In the test on MT4 [1], `C#Cc1c(Sc2ccccc2)n(COCCO)c(=O)[nH]c1=O` showed a CC50 of 18 µM. Further, the Selectivity index with MT4 [3] is less than 1. In test [2], the EC50 was more than 18 µM.
In the test on MT4 [1], `CCCCSc1c(C)c(=O)[nH]c(=O)n1COCCO` had a CC50 of more than 250 µM. For the same compound, the EC50 in test [2] came out at 130 µM.
Take `O=C(c1ccccc1)c1c(Sc2ccccc2)n(COCCO)c(=O)[nH]c1=O`: the midpoint of cytotoxicity in the test with MT4 [1], the CC50, lay at 13 µM. Moreover, in the test on MT4 [3], the Selectivity index is recorded as less than 1. Moreover, the EC50 in test [2] was more than 13 µM.
On the same counts, the results for `O=c1[nH]c(=O)n(COCCO)c(Sc2ccccc2)c1C=C(c1ccccc1)c1ccccc1` are 21 µM, 25 and 0.84 µM.
Turning to `CCSc1c(C)c(=O)[nH]c(=O)n1COCCO`, the CC50 in the test with MT4 [1] is more than 250 µM. The EC50 in test [2] was more than 250 µM.
Consider `O=c1[nH]c(=O)n(COCCO)c(Sc2ccccc2)c1/C=C/c1ccccc1`, for which the CC50 in the test on MT4 [1] was determined as 95 µM. Further, the Selectivity index in the test with MT4 [3] came out at 16. In addition, the EC50 in test [2] turned out to be 6 µM.
In the test on MT4 [1], `Cc1c(C(O)c2ccccc2)n(COCCO)c(=O)[nH]c1=O` (centres undefined) came in with a 50% cytotoxic concentration (CC50) of 400 µM. Further, the Selectivity index with MT4 [3] was less than 1. In test [2], this compound showed an EC50 of more than 400 µM.
In the test with MT4 [1], `O=c1[nH]c(=O)n(COCCO)c(Sc2ccccc2)c1C#Cc1ccccc1` had a half-maximal cytotoxic concentration (CC50) of 3.4 µM. Besides, the Selectivity index with MT4 [3] is recorded as less than 1. In test [2], this compound gave a half-maximal effective concentration (EC50) of more than 3.4 µM.
In the test on MT4 [1], `Cc1c(Nc2ccccc2)n(COCCO)c(=O)[nH]c1=O` registered a CC50 of 327 µM. Besides, the Selectivity index in the test on MT4 [3] is less than 1. In test [2], the EC50 is more than 327 µM.
In the same order, the values of `CC(C)C(=O)c1c(Sc2ccccc2)n(COCCO)c(=O)[nH]c1=O` are 12 µM, less than 1 and more than 12 µM.
On the same counts, the results for `COc1c(C)c(=O)[nH]c(=O)n1COCCO` are 484 µM, less than 1 and more than 484 µM.
In the test on MT4 [1], `C=Cc1c(Sc2ccccc2)n(COCCO)c(=O)[nH]c1=O` came in with a CC50 of 76 µM. In addition, the Selectivity index in the test with MT4 [3] was 69. The compound further yielded an EC50 in test [2] of 1.1 µM.
In the same order, the values of `Cc1c(OC2CCCCC2)n(COCCO)c(=O)[nH]c1=O` are 400 µM, less than 1 and more than 400 µM.
Compound `CC#Cc1c(C)c(=O)[nH]c(=O)n1COCCO` yielded a CC50 in the test on MT4 [1] of more than 250 µM. The 50% effective concentration (EC50) in test [2] is more than 250 µM.
With `Cc1c(Sc2ccccc2)n(COCCO)c(=O)[nH]c1=O` [HEPT], the CC50 in the test on MT4 [1] was 740 µM; in test [8] it was more than 500 µM. The EC50 in test [4] was 8.1 µM; in test [5], more than 250 µM; in test [6], 6.5 µM; in test [7], more than 250 µM; in test [2], 7 µM.
In turn, `Cc1c(C(=O)c2ccccc2)n(COCCO)c(=O)[nH]c1=O` showed a CC50 with MT4 [1] of 366 µM. Also, the Selectivity index with MT4 [3] is reported as less than 1. Also, in test [2], the EC50 is more than 366 µM.
For `CSc1c(C)c(=O)[nH]c(=O)n1COCCO`, the CC50 in the test on MT4 [1] is more than 250 µM. This compound gave an EC50 in test [2] of more than 250 µM.
In the case of `Nc1ncnc2c1ncn2[C@H]1CC[C@@H](CO)O1`, in the test with MT4 [1], half-maximal cytotoxicity (CC50) was put at 890 µM. The Selectivity index in the test with MT4 [3] is recorded as 141. In test [2], this compound yielded an EC50 of 6.3 µM.
On the same counts, the results for `Cc1c(Cc2ccccc2)n(COCCO)c(=O)[nH]c1=O` are 352 µM, 15 and 23 µM.
On the same counts, the results for `O=c1[nH]c(=O)n(COCCO)c(Sc2ccccc2)c1Sc1ccccc1` are 21 µM, less than 1 and more than 21 µM.
Consider `C#Cc1c(C)c(=O)[nH]c(=O)n1COCCO`, for which, in the test with MT4 [1], the CC50 came out at 5.5 µM. Further, the Selectivity index in the test with MT4 [3] is less than 1. Further, in test [2], the EC50 was more than 5.5 µM.
In the same order, the values of `Nc1ccn([C@H]2CC[C@@H](CO)O2)c(=O)n1` [ZALCITABINE] are 40 µM, 133 and 0.3 µM.
`Cc1c(/C=C/c2ccccc2)n(COCCO)c(=O)[nH]c1=O`: in the test on MT4 [1], the CC50 was more than 250 µM. The compound further came in with an EC50 in test [2] of more than 250 µM.
As for `Cc1c(NC2CCCCC2)n(COCCO)c(=O)[nH]c1=O`, it took 337 µM to reach half-maximal cytotoxicity in the test with MT4 [1] (CC50). Also, in the test on MT4 [3], the Selectivity index is reported as less than 1. The compound further registered an EC50 in test [2] of more than 377 µM.
In the same order, the values of `Cc1c(C#Cc2ccccc2)n(COCCO)c(=O)[nH]c1=O` are 14 µM, less than 1 and more than 14 µM.
In the same order, the values of `O=c1[nH]c(=O)n(COCCO)c(Sc2ccccc2)c1I` are 20 µM, 5.6 and 3.6 µM.
Take `CC#Cc1c(Sc2ccccc2)n(COCCO)c(=O)[nH]c1=O`: in the test with MT4 [1], the CC50 turned out to be 19 µM. Besides, the Selectivity index with MT4 [3] is recorded as less than 1. In addition, in test [2], the EC50 is more than 19 µM.
For the compound `O=c1[nH]c(=O)n(COCCO)c(Sc2ccccc2)c1Cc1ccccc1`, it took 23 µM to reach half-maximal cytotoxicity with MT4 [1] (CC50). Besides, the Selectivity index with MT4 [3] was less than 1. Moreover, the EC50 in test [2] was more than 23 µM.
`Cc1c(SC(C)(C)C)n(COCCO)c(=O)[nH]c1=O`: half-maximal cytotoxicity in the test on MT4 [1] (CC50) was put at 366 µM. The Selectivity index with MT4 [3] is given as less than 1. The EC50 in test [2] was more than 366 µM.
On to `Cc1c(Oc2ccccc2)n(COCCO)c(=O)[nH]c1=O`, for which half-maximal cytotoxicity in the test on MT4 [1] (CC50) was put at 345 µM. The Selectivity index in the test with MT4 [3] is reported as 4.1. Moreover, the response in test [2] was half-maximal at 85 µM (EC50).
For the compound `Cc1c(Cl)n(COCCO)c(=O)[nH]c1=O`, the CC50 in the test with MT4 [1] was more than 250 µM. In test [2], the EC50 is more than 250 µM.
Take `Cc1c(SC2CCCCC2)n(COCCO)c(=O)[nH]c1=O`: the CC50 in the test with MT4 [1] came out at 664 µM; in test [8], 440 µM. Besides, the Selectivity index with MT4 [3] is on record as 81. Moreover, the EC50 in test [4] was 7.9 µM; in test [5], more than 250 µM; in test [6], 7.7 µM; in test [7], more than 250 µM; in test [2], 8.2 µM.
Consider `Cc1c(Br)n(COCCO)c(=O)[nH]c1=O`, for which half-maximal cytotoxicity in the test on MT4 [1] (CC50) was put at 180 µM. Besides, the Selectivity index in the test on MT4 [3] is on record as less than 1. The same compound showed an EC50 in test [2] of more than 180 µM.
Consider `C/C=C/c1c(C)c(=O)[nH]c(=O)n1COCCO`, for which the CC50 in the test with MT4 [1] was more than 250 µM. Moreover, the EC50 in test [2] is more than 250 µM.
As for `Cc1cn([C@H]2C[C@H](N=[N+]=[N-])[C@@H](CO)O2)c(=O)[nH]c1=O` [ZIDOVUDINE], the CC50 with MT4 [1] stood at 20 µM. Further, the Selectivity index in the test on MT4 [3] was determined as 1250. The EC50 in test [2] was found to be 0.016 µM.

These data come from ChEMBL document CHEMBL1125739, “A new class of HIV-1-specific 6-substituted acyclouridine derivatives: synthesis and anti-HIV-1 activity of 5- or 6-substituted analogues of 1-[(2-hydroxyethoxy)methyl]-6-(phenylthio)thymine (HEPT)” (J Med Chem, 1991).
